mABHD4 FP – ABHD4 (mouse) inhibition, primary FP screen. purified mABHD4, FP-Rh probe fluorescence polarization. inhibition, % at 8.92 µM. AID 720543. Q8VD66. actives 0.54% (n = 370,000);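 active = inhibition exceeding the mean over every tested compound plus 3 SD, cut at about 30% in these data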
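Assay system: wild-type mouse ABHD4 protein; compound: single nominal dose of 8.92 µM, 0.89% DMSO final; schedule: 45 min + 60 min at 25 °C; measured by: FP readout, ex 525 nm / em 598 nm; evaluation: % inhibition of FP-Rh probe binding versus controls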
PAD4 inh – inhibitors of human PAD4. AID 485272. Q9UM07. recombinant PAD4, RCA probe fluorescence polarization. actives 0.41% (n = 330,000). inhibition, % at 6.36 µM;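 active = percent inhibition above a cutoff equal to the mean of all tested compounds plus 3 SD, cut at about 15% in these data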
HTRA1 inh – blocks human HTRA1 serine peptidase. recombinant HTRA1, FP-rhodamine activity-based probe, fluorescence polarization. inhibition, % at 5.96 µM. actives 0.5% (n = 340,000); in the data active = inhibition above about 36%
Target sequence (Q92743 whole entry, looked up): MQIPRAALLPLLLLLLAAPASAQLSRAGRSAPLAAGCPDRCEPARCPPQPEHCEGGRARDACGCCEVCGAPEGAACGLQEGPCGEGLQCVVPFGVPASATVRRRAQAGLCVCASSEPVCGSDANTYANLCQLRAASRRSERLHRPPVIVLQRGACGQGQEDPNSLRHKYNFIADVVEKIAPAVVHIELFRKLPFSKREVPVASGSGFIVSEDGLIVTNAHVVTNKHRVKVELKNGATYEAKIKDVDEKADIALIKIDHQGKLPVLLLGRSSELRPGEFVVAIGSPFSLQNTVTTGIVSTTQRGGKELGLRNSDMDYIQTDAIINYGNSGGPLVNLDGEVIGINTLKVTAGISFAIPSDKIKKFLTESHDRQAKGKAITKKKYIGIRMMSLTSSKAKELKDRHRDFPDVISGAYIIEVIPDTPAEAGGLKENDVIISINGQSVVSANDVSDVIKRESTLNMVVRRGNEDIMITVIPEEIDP
PRMT1 inh – blocks human protein arginine methyltransferase 1; Q99873; inhibition, % at 2.79 µM; actives 1.3% (n = 370,000); AID 652257; recombinant PRMT1, activity-based probe fluorescence polarization;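 active = inhibition above about 21% made by adding two undisclosed values, limit read from the data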
SIAE inh – human SIAE inhibition, primary screen. Q9HAT2. SIAE FP-Rh probe binding, fluorescence polarization. inhibition, % at 9.66 µM. actives 0.69% (n = 370,000). AID 1053197;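 active = inhibition above a cutoff: mean of compounds within the control limits plus 3 SD of those, cut at about 17% in these data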
TCR-CD3 inh – blocks the human TCR-CD3 interaction. actives 0.37% (n = 360,000). TAMRA-labeled TCR probe fluorescence, biochemical. inhibition, % at 9.4 µM; in the data active = inhibition above about 19%;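 also: recombinant mutant TCR 2C K166C tagged with TAMRA read by polarization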
PRMT1 confirm – confirmation of human PRMT1 inhibitors. inhibition, % at 2.79 µM. shares compounds with PRMT1 inh. actives 42% (n = 3,300). recombinant His-PRMT1, activity-based probe fluorescence polarization. AID 687036;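 active = mean inhibition across replicates above the hit cutoff derived for the earlier primary screen, cut at about 22% in these data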
Of the large screens only hits and unclear results are named; the others gave an inactive call (follow-up assays come after a bar, where shown). Most compounds without a hit are left out; they make up all but 2.9% or so of the library.

Cc1sc(C(C2C(=O)CC(C)(C)CC2=O)C2C(=O)CC(C)(C)CC2=O)cc1[N+](=O)[O-]	PRMT1 inh 26 | PRMT1 confirm 45
Cc1cc(C2=NNC(=NC3CC3)SC2)c(C)n1-c1ccccc1F	PRMT1 inh 36.4 | PRMT1 confirm inactive
O=C(NNC(=O)c1ccccc1O)c1ccc(NS(=O)(=O)c2ccc(F)c(F)c2)cc1	none
Cc1ccc(/C=C2/C(=O)ON=C2c2ccccc2)o1	PRMT1 inh 25 | PRMT1 confirm 33
Cc1ccc(N(C)C)cc1	none (no result: PAD4 inh, HTRA1 inh)
COC(=O)CN1CCN(C(=O)c2csc3ccccc23)CC1	none (no result: PAD4 inh, HTRA1 inh, TCR-CD3 inh)
Cn1nnnc1SC1CC(=O)N(c2ccccc2)C1=O (centres undefined)	PRMT1 inh 56 | PRMT1 confirm 75
CCOC(=O)C1=C(CSc2nc(-c3ccccc3)ccc2C#N)OC(N)=C(C#N)C1c1ccc(OC)cc1 (centres undefined)	PRMT1 inh 48 | PRMT1 confirm inactive
CCSS(=O)(=O)c1cccc2cccnc12	PRMT1 inh 93 (no result: HTRA1 inh) | PRMT1 confirm 98
COC(=O)c1cc2c(c3c4cc(C)ccc4n(S(=O)(=O)c4cccc(C)c4)c13)C(=O)N(Cc1ccc(N(C)C)cc1)C2	none (no result: PAD4 inh, HTRA1 inh)
COc1ccccc1C(=O)N1CCN(C(=O)[C@@H](Cc2ccccc2)NC(=O)[C@H]2O[C@@H](n3ccc(=O)[nH]c3=O)[C@H](O)[C@@H]2O)CC1	none (no result: PAD4 inh, HTRA1 inh)
Cc1ccc(/C=C2/NC(=O)N(Cc3ccccc3)C2=O)o1	PRMT1 inh 66 | PRMT1 confirm inactive
COc1ccc(-c2nc3c(s2)CN(S(C)(=O)=O)CC3)cc1OC	PRMT1 inh 35 (no result: PAD4 inh) | PRMT1 confirm inactive
COc1cc(C(=O)NCc2nnc(SCC(=O)Nc3nc4ccccc4s3)o2)cc(OC)c1OC	PRMT1 inh 65 | PRMT1 confirm inactive
Nc1[nH]c(C(=O)c2ccccc2)c(-c2ccccc2)c1C(=O)NCCc1c[nH]c2ccccc12	none (no result: PAD4 inh, HTRA1 inh)
O=C(OCc1cn(Cc2ccc(F)c(F)c2)nn1)N1CCOCC1	none (no result: PAD4 inh, HTRA1 inh, TCR-CD3 inh)
Cc1csc(=O)n1CC(=O)OCc1nnc(-c2ccccc2)o1	none
Brc1cccc(C=Nc2cccc3ncccc23)c1	none
O=C(O)c1ccc(/C=N\Nc2ccc(S(=O)(=O)N3CCOCC3)cc2[N+](=O)[O-])cc1	none
Cc1nc2sc(C(c3ccco3)N3CCN(c4cccc(Cl)c4)CC3)c(O)n2n1 (centres undefined)	PRMT1 inh 65.0 | PRMT1 confirm inactive
O=C(NCc1cccs1)C1CCC(CNS(=O)(=O)c2cccc3cccnc23)CC1 (centres undefined)	none (no result: PAD4 inh, HTRA1 inh, TCR-CD3 inh)
O=C(O)/C=C/C(=O)c1ccc2c(c1)NC(=O)CO2	PRMT1 inh 34.8 | PRMT1 confirm 46.9
C=CCN1[C@H](C#N)[C@@H](c2ccc(C#Cc3cccc(OC)c3)cc2)[C@H]1CO	none (no result: PAD4 inh, HTRA1 inh, TCR-CD3 inh)
CC1(C)Cc2c(C#N)c(N3CCN(C(=O)c4ccco4)CC3)nc(-c3ccco3)c2CS1	none
O=C(Nc1ccc(F)cc1)c1nc(S(=O)(=O)Cc2ccccc2)ncc1Cl	PRMT1 inh 39 | PRMT1 confirm inactive
O=C(CSc1ccccn1)N1CCN(c2cccc(Cl)c2)CC1	PRMT1 inh 47 | PRMT1 confirm 53
CC(C)CNC(=O)OCc1cn(Cc2cc(F)cc(F)c2)nn1	none (no result: PAD4 inh, HTRA1 inh, TCR-CD3 inh)
O=C(N[C@H](C(=O)N1CCC[C@H]1C(=O)NCCc1ccccc1Cl)c1ccccc1)c1ccco1	none (no result: PAD4 inh, HTRA1 inh)
COC(=O)c1ccc(CN2C(=O)[C@]3(OCCC=C[C@H]3C)c3cc(OC)ccc32)cc1	none (no result: PAD4 inh, HTRA1 inh)
Clc1ccc(-c2nc3ccc(Cl)cn3c2Cc2ccsc2)cc1	none (no result: PAD4 inh, HTRA1 inh)
CCN(CC)c1ccc(-n2c(O)c(C=C3N=c4ccccc4=N3)sc2=S)cc1	none
Cc1ccc2c(c1)N(CCCC(=O)NCc1c(F)cccc1F)C(=O)CO2	none (no result: PAD4 inh, HTRA1 inh, TCR-CD3 inh)
CC1=CC(=O)C(Sc2ccc(C)cc2)=CC1=O	PRMT1 inh 88 (no result: PAD4 inh) | PRMT1 confirm 95
CC(=O)NC1C(=O)N=C(SCC(=O)NC(C)c2ccccc2)NC1=O (centres undefined)	PRMT1 inh 31 | PRMT1 confirm inactive
O=C(CCN1Cc2ccccc2C1)c1ccc2c(c1)OCCO2	PRMT1 inh 26 | PRMT1 confirm 22
Cc1ccccc1-c1nc2sc3c(c2c(=O)n1N)CCCC3	none
CC(C)C(=O)NNC(=O)c1c(O)c2ccccc2[nH]c1=O	none
CC(C)(C)NC(=O)C(c1ccncc1)n1c(=O)c(-c2ccco2)nc2ccccc21 (centres undefined)	none (no result: PAD4 inh, HTRA1 inh)
COc1ccc(/C=C2\SC(=S)N(C(Cc3ccccc3)C(=O)O)C2=O)cc1 (centres undefined)	none (no result: PAD4 inh)
Cc1ccc2nc(N(CCN(C)C)C(=O)C3CCN(S(=O)(=O)c4cccs4)CC3)sc2c1	none (no result: PAD4 inh)
CSc1ccc(C(=S)N2CCN(Cc3ccccc3)CC2)cc1	PRMT1 inh 32 | PRMT1 confirm 38
COc1ccc(C(C(=O)N(C)C2CCCC2)N(Cc2ccc(F)cc2)C(=O)c2csc(N3CCOCC3)n2)cc1OC (centres undefined)	none (no result: PAD4 inh, HTRA1 inh, TCR-CD3 inh)
CSCCOC(=O)C1=C(C)Nc2ccc(C)cc2S1	PRMT1 inh 34 | PRMT1 confirm inactive
S=C(Nc1ccc(I)cc1)OC1CCC12CCC(c1ccccc1)CC2 (centres undefined)	none (no result: PAD4 inh, HTRA1 inh, TCR-CD3 inh)
CC(C)C[C@H]1CNC(=S)N1CC1CCCN1C[C@H](CC(C)C)N1C[C@H](Cc2ccccc2)N(CC2CCCCCC2)C1=S (some centres undefined)	PRMT1 inh 31 (no result: PAD4 inh) | PRMT1 confirm inactive
O=C(O)c1cccc(N/N=C/c2ccc(F)c(F)c2)c1	none
COCCCn1c(=NC(=O)c2ccccc2)c(C#N)cc2c(=O)n3cccc(C)c3nc21	PRMT1 inh 31.2 | PRMT1 confirm inactive
CCCC(C)c1nnc(NC(=O)c2cc(C(=O)OC)cc([N+](=O)[O-])c2)s1 (centres undefined)	PRMT1 inh 29 | PRMT1 confirm 54
CN(CCCOC(=O)CC1C=CCC1)C1CN(Cc2cn(Cc3ccccc3Cl)nn2)S(=O)(=O)C1 (centres undefined)	none (no result: PAD4 inh, HTRA1 inh, TCR-CD3 inh)
C#CCNC(=O)c1cc(-c2ccccc2)sc1N	PRMT1 inh 27 (no result: PAD4 inh, HTRA1 inh) | PRMT1 confirm inactive
CN(C)CCC(=O)c1ccc2c(c1)OCO2	PRMT1 inh 36 | PRMT1 confirm inactive
FC(F)(F)c1cccc(N2CCN(C(=S)Nc3nccc4ccccc34)CC2)c1	none (no result: PAD4 inh, HTRA1 inh, TCR-CD3 inh)
N#Cc1ccc(Cn2nnc(-c3ccc(N4CCOCC4)cc3)n2)cc1	none (no result: PAD4 inh, HTRA1 inh, TCR-CD3 inh)
COc1cc(CN2CCCC(C(=O)c3ccc4c5c(cccc35)CC4)C2)cc(OC)c1O (centres undefined)	PRMT1 inh 27.9 | PRMT1 confirm inactive
O=C(O)CCSCC(=O)c1ccc2c(c1)OCCO2	PRMT1 inh 32 | PRMT1 confirm inactive
CCCC1CCC2(CC1)CCC2OC(=O)Nc1ccc(F)cc1 (centres undefined)	none (no result: PAD4 inh, HTRA1 inh, TCR-CD3 inh)

Compound activity deposited in PubChem BioAssay by The Scripps Research Institute Molecular Screening Center.
